Test results: ChEMBL document CHEMBL1155292, “Synthesis, analgesic and anti-inflammatory activities evaluation of some bi-, tri- and tetracyclic condensed pyrimidines” (Eur J Med Chem, 2009)

What was measured:
[1] = tested on: Rattus norvegicus; test: Antiinflammatory activity in albino rat assessed as inhibition of carrageenan-induced paw edema at 0.029 mmol/kg, po after 3 hrs relative to control; format: functional
Summary of the method: (§1)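 Adult albino rats of either sex, 120–150 g, six per group. Compounds at 0.029 mmol/kg suspended in saline with a few drops of Tween 80 and given by oral stomach tube. After 1 h, 0.1 ml of freshly prepared 1% carrageenan in saline injected subplantar into the right hind paw. Paw thickness measured at 1–4 h; % edema inhibition versus control; mean ± SEM; ANOVA.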

[2] = tested on: Mus musculus; test: Analgesic activity in po dosed albino mouse assessed as decrease in acetic acid-induced writhing administered 1 hr prior to acetic acid challenge; format: functional, organism-based
Summary of the method: (§2)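 Albino mice of either sex, 18–22 g, six per group. Test agents suspended in saline with a few drops of Tween 80 and given by oral stomach tube; controls handled identically without drug. After 1 h, 0.3 ml of 1% acetic acid ip. Writhing contractions counted for 30 min, starting 5 min after injection. % protection versus control mean; mean ± SEM; one-way ANOVA with post hoc test.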

[3] = tested on: Mus musculus; test: Analgesic activity in albino mouse assessed as decrease in acetic acid-induced writhing at 10.86 mg/kg, po administered 1 hr prior to acetic acid challenge relative to control; format: functional; summary of the method: as §2
[4] = tested on: Mus musculus; test: Analgesic activity in albino mouse assessed as decrease in acetic acid-induced writhing at 8 mg/kg, po administered 1 hr prior to acetic acid challenge; format: functional; summary of the method: as §2
[5] = tested on: Mus musculus; test: Analgesic activity in albino mouse assessed as decrease in acetic acid-induced writhing at 4 mg/kg, po administered 1 hr prior to acetic acid challenge; format: functional; summary of the method: as §2
[6] = tested on: Mus musculus; test: Analgesic activity in albino mouse assessed as decrease in acetic acid-induced writhing at 0.8 mg/kg, po administered 1 hr prior to acetic acid challenge; format: functional; summary of the method: as §2
[7] = tested on: Rattus norvegicus; test: Antiinflammatory activity in albino rat assessed as inhibition of carrageenan-induced paw edema at 0.029 mmol/kg, po after 1 hr relative to control; format: functional; summary of the method: as §1
[8] = tested on: Rattus norvegicus; test: Antiinflammatory activity in albino rat assessed as inhibition of carrageenan-induced paw edema at 0.029 mmol/kg, po after 4 hrs relative to control; format: functional; summary of the method: as §1
[9] = tested on: Rattus norvegicus; test: Antiinflammatory activity in albino rat assessed as inhibition of carrageenan-induced paw edema at 0.029 mmol/kg, po after 4 hrs relative to indomethacin; format: functional
Summary of the method: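 Rat carrageenan paw edema: oral 0.029 mmol/kg in saline/Tween 80, 1 h before subplantar 0.1 ml 1% carrageenan into the right hind paw; six rats per group. Potency is % inhibition of the test compound divided by % inhibition of indomethacin at 4 h.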

[10] = tested on: Rattus norvegicus; test: Antiinflammatory activity in albino rat assessed as inhibition of carrageenan-induced paw edema at 0.029 mmol/kg, po after 2 hrs relative to control; format: functional; summary of the method: as §1
[11] = tested on: Mus musculus; test: Analgesic activity in albino mouse assessed as decrease in acetic acid-induced writhing at 2 mg/kg, po administered 1 hr prior to acetic acid challenge; format: functional; summary of the method: as §2
[12] = tested on: Mus musculus; test: Analgesic activity in albino mouse assessed as decrease in acetic acid-induced writhing at 1 mg/kg, po administered 1 hr prior to acetic acid challenge; format: functional; summary of the method: as §2
[13] = tested on: Mus musculus; test: Analgesic activity in albino mouse assessed as decrease in acetic acid-induced writhing at 0.4 mg/kg, po administered 1 hr prior to acetic acid challenge; format: functional; summary of the method: as §2
[14] = tested on: Rattus norvegicus; test: Gastrointestinal toxicity in albino rat assessed as ulcerogenic index at 0.029 mmol/kg, po after 5 hrs; format: organism-based; conditions: in vivo
Summary of the method: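 Adult albino rats of either sex (120–150 g), 6 per group, got the test compounds orally by stomach tube as a suspension in saline with a few drops of tween 80. They were the same rats used in the carrageenan paw-edema test. Stomachs were then opened along the great curvature and examined for lesions or bleeding. Ulceration was recorded as the number of rats with ulcers out of 6.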

[15] = tested on: Rattus norvegicus; test: Antiinflammatory activity in albino rat assessed as inhibition of carrageenan-induced paw edema at 20 mg/kg, po; format: functional
Summary of the method: (§3)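 Rat carrageenan paw edema with oral dosing at 10, 15, 20 and 25 mg/kg, suspended in saline with Tween 80, 1 h before subplantar 0.1 ml 1% carrageenan into the right hind paw. % edema inhibition versus control at each dose; IC50 (mg/kg) derived from these four doses.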

[16] = tested on: Rattus norvegicus; test: Antiinflammatory activity in po dosed albino rat assessed as inhibition of carrageenan-induced paw edema; format: functional, organism-based
Summary of the method: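 Adult albino rats of either sex, 120–150 g, groups of 6. Compound suspended in saline with a few drops of tween 80, given by oral stomach tube 1 h before subplantar injection of freshly prepared 1% carrageenan (0.1 ml) in saline into right hind paw. Paw thickness read at 1–4 h; % edema inhibition versus carrageenan control; mean ± SEM, one-way ANOVA with post hoc test.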

[17] = tested on: Rattus norvegicus; test: Antiinflammatory activity in albino rat assessed as inhibition of carrageenan-induced paw edema at 15 mg/kg, po; format: functional; summary of the method: as §3
[18] = tested on: Mus musculus; test: Analgesic activity in albino mouse assessed as decrease in acetic acid-induced writhing at 11.52 mg/kg, po administered 1 hr prior to acetic acid challenge relative to control; format: functional; summary of the method: as §2
[19] = tested on: Rattus norvegicus; test: Antiinflammatory activity in albino rat assessed as inhibition of carrageenan-induced paw edema at 10 mg/kg, po; format: functional; summary of the method: as §3
[20] = tested on: Rattus norvegicus; test: Antiinflammatory activity in albino rat assessed as inhibition of carrageenan-induced paw edema at 25 mg/kg, po; format: functional; summary of the method: as §3
[21] = tested on: Mus musculus; test: Analgesic activity in albino mouse assessed as decrease in acetic acid-induced writhing at 10.39 mg/kg, po administered 1 hr prior to acetic acid challenge relative to control; format: functional; summary of the method: as §2
[22] = tested on: Mus musculus; test: Analgesic activity in albino mouse assessed as decrease in acetic acid-induced writhing at 13 mg/kg, po administered 1 hr prior to acetic acid challenge relative to control; format: functional; summary of the method: as §2
[23] = tested on: Mus musculus; test: Analgesic activity in albino mouse assessed as decrease in acetic acid-induced writhing at 11.66 mg/kg, po administered 1 hr prior to acetic acid challenge relative to control; format: functional; summary of the method: as §2
[24] = tested on: Mus musculus; test: Analgesic activity in albino mouse assessed as decrease in acetic acid-induced writhing at 11.32 mg/kg, po administered 1 hr prior to acetic acid challenge relative to control; format: functional; summary of the method: as §2
[25] = tested on: Mus musculus; test: Analgesic activity in albino mouse assessed as decrease in acetic acid-induced writhing at 12.4 mg/kg, po administered 1 hr prior to acetic acid challenge relative to control; format: functional; summary of the method: as §2
[26] = tested on: Mus musculus; test: Analgesic activity in albino mouse assessed as decrease in acetic acid-induced writhing at 15.26 mg/kg, po administered 1 hr prior to acetic acid challenge relative to control; format: functional; summary of the method: as §2
[27] = tested on: Mus musculus; test: Analgesic activity in albino mouse assessed as decrease in acetic acid-induced writhing at 12.65 mg/kg, po administered 1 hr prior to acetic acid challenge relative to control; format: functional; summary of the method: as §2
[28] = tested on: Mus musculus; test: Analgesic activity in albino mouse assessed as decrease in acetic acid-induced writhing at 14.37 mg/kg, po administered 1 hr prior to acetic acid challenge relative to control; format: functional; summary of the method: as §2
[29] = tested on: Mus musculus; test: Analgesic activity in albino mouse assessed as decrease in acetic acid-induced writhing at 12.04 mg/kg, po administered 1 hr prior to acetic acid challenge relative to control; format: functional; summary of the method: as §2

Row | Structure (SMILES) | inhibition in vivo at 29 µmol/kg [1] | inhibition in vivo at 29 µmol/kg [7] | inhibition in vivo at 29 µmol/kg [8] | relative potency at 29 µmol/kg [9] | inhibition in vivo at 29 µmol/kg [10] | UI [14] | further results
1 | CCN1C(=S)N2CCCC2C2=C1NC(c1ccc(OC)c(O)c1)NC2=O (configuration not stated) | 2.89% | 22.4% | 3.09% | 0.11 | 9.12% |  | IC50 [2]: 0.359 mg/kg; inhibition in vivo at 10.86 mg/kg [3]: 98.7%; inhibition in vivo at 8 mg/kg [4]: 97%; inhibition in vivo at 4 mg/kg [5]: 95.3%; inhibition in vivo at 0.8 mg/kg [6]: 76%; inhibition in vivo at 2 mg/kg [11]: 92%; inhibition in vivo at 1 mg/kg [12]: 86.9%; inhibition in vivo at 0.4 mg/kg [13]: 53.6%
2 | O=C1CN=C2C3=C(N=C(c4ccccc4)N12)N(c1ccccc1)C(=O)N1CCCC31 (configuration not stated) | 27.4% | 14.6% | 29.2% | 1.06 | 22.3% | Non-toxic | inhibition in vivo at 20 mg/kg [15]: 61.3%; IC50 [16]: 17.62 mg/kg; inhibition in vivo at 15 mg/kg [17]: 40%; inhibition in vivo at 11.52 mg/kg [18]: 78.5%; inhibition in vivo at 10 mg/kg [19]: 17%; inhibition in vivo at 25 mg/kg [20]: 68.4%
3 | CCN1C(=S)N2CCCC2C2=C1NC(c1ccc(OC)cc1)NC2=O (configuration not stated) | 10.8% | 10.1% | 14.9% | 0.54 | 9.12% |  | inhibition in vivo at 10.39 mg/kg [21]: 85%
4 | N#Cc1cnn(-c2nc(-c3ccccc3)nc3c2C2CCCN2C(=O)N3c2ccccc2)c1N (configuration not stated) | 9.37% | 12.3% | 6.82% | 0.24 | 9.92% |  | inhibition in vivo at 13 mg/kg [22]: 76.8%
5 | CCCNc1nc(-c2ccccc2)nc2c1C1CCCN1C(=O)N2c1ccccc1 (configuration not stated) | 30.9% | 13.5% | 36.6% | 1.34 | 25.6% |  | inhibition in vivo at 20 mg/kg [15]: 63.3%; inhibition in vivo at 11.66 mg/kg [23]: 69.6%; IC50 [16]: 16.5 mg/kg; inhibition in vivo at 15 mg/kg [17]: 41.6%; inhibition in vivo at 10 mg/kg [19]: 27.6%; inhibition in vivo at 25 mg/kg [20]: 69%
6 | COc1ccc(C2NC(=O)C3=C(N2)N(c2ccccc2)C(=O)N2CCCC32)cc1 (configuration not stated) | 13.7% | 6.72% | 18.6% | 0.68 | 6.64% |  | inhibition in vivo at 11.32 mg/kg [24]: 84.4%
7 | O=C1N(c2ccccc2)c2nc(-c3ccccc3)nc(N3CCOCC3)c2C2CCCN12 (configuration not stated) | 18.7% | 11.2% | 11.2% | 0.4 | 19% | Non-toxic | inhibition in vivo at 12.4 mg/kg [25]: 67%
8 | Cc1ccc(S(=O)(=O)NNc2nc(-c3ccccc3)nc3c2C2CCCN2C(=O)N3c2ccccc2)cc1 (configuration not stated) | 23.1% | 22.4% | 21.7% | 0.79 | 16.6% |  | inhibition in vivo at 15.26 mg/kg [26]: 76.6%
9 | Cc1cc(C)n(-c2nc(-c3ccccc3)nc3c2C2CCCN2C(=O)N3c2ccccc2)n1 (configuration not stated) | 20.9% | 17.9% | 17.4% | 0.63 | 20.7% |  | inhibition in vivo at 12.65 mg/kg [27]: 76.6%
10 | CCOC(=O)c1cnn(-c2nc(-c3ccccc3)nc3c2C2CCCN2C(=O)N3c2ccccc2)c1N (configuration not stated) | 23.7% | 6.74% | 11.2% | 0.4 | 18.2% | Non-toxic | inhibition in vivo at 14.37 mg/kg [28]: 74.8%
11 | O=C1N(c2ccccc2)c2nc(-c3ccccc3)nc(N3CCCC3)c2C2CCCN12 (configuration not stated) | 25.2% | 7.82% | 15.5% | 0.56 | 26.5% | Non-toxic | inhibition in vivo at 12.04 mg/kg [29]: 95%
